Laboratory results from ChEMBL document CHEMBL2163301, “Substrates for efficient fluorometric screening employing the NAD-dependent sirtuin 5 lysine deacylase (KDAC) enzyme” (J Med Chem, 2012).
Counter-ions that a name gives are not always drawn. Calls of active or inactive are those of the source. The rule behind the calls is not given here. Where a SMILES comes first, the peptide text is derived from it. The star is where a group is joined. AMC = Cc1cc(=O)oc2cc(N*)ccc12; Tfa = O=C(C(F)(F)F)*

Columns and labels:
[1] = tested on: CC(=O)N[C@@H](CC(C)C)C(=O)NCC(=O)N[C@@H](CCCCNC(=O)CCC(=O)O)C(=O)Nc1ccc2c(C)cc(=O)oc2c1; test: (§1) Activity of human SIRT5 assessed as desuccinylation of compound after 1 hr by Michaelis-Menten plot analysis
Outline: (§2)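 Recombinant human SIRT5 with fluorogenic succinyllysine-AMC substrate and NAD in Tris-Cl buffer pH 8.0 containing BSA, with in situ AMC release by Lys-C or trypsin developer. Fluorescence (ex 360/em 460 nm) read every 30 s for at least 30 min at 25 °C to give initial rates over a substrate concentration series. Km and Vmax from Michaelis-Menten fit; kcat from AMC standard curve and supplier enzyme concentration.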

[2] = tested on: CC(=O)N[C@@H](CCCCNC(=O)CCC(=O)O)C(=O)Nc1ccc2c(C)cc(=O)oc2c1; test: as §1; outline: as §2
[3] = tested on: CC(=O)N[C@@H](CC(C)C)C(=O)NCC(=O)N[C@@H](CCCCNC(=O)CCC(=O)O)C(=O)Nc1ccc2c(C)cc(=O)oc2c1; test: (§3) Ratio of Kcat to Km for human SIRT5 assessed as desuccinylation of compound after 1 hr by Michaelis-Menten plot analysis; outline: as §2
[4] = tested on: CC(=O)N[C@@H](CCCCNC(=O)CCC(=O)O)C(=O)Nc1ccc2c(C)cc(=O)oc2c1; test: as §3; outline: as §2
[5] = molecular target: T1, NAD-dependent protein deacetylase sirtuin-1 (Homo sapiens) (UniProt Q96EB6); test: Activity of human full length SIRT1 enzyme at 50 uM after 1 hr by trypsin developer-based fluorescence assay
T1 sequence (whole entry): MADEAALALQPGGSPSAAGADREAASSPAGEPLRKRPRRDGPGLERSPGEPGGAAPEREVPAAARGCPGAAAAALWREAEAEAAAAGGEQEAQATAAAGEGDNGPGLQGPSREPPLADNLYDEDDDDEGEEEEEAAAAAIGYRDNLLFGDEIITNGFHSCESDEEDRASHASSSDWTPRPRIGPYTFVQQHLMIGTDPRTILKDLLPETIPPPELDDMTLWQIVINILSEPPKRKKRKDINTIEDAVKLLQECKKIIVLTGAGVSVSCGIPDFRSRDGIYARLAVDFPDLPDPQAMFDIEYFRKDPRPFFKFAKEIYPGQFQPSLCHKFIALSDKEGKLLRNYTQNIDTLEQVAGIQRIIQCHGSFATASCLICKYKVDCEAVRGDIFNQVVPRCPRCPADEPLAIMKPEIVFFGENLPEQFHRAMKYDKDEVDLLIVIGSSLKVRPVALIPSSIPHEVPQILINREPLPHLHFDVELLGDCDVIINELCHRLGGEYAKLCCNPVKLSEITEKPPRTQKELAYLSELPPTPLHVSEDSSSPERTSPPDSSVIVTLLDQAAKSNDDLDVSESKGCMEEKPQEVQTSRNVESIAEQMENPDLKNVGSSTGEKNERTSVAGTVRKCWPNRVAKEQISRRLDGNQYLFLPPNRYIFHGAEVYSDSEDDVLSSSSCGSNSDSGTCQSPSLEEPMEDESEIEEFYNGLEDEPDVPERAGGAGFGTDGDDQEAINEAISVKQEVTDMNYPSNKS
Outline: (§4)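 Acetylated substrates were each treated with commercial full-length His-tagged SIRT1 or truncated SIRT1-GST fusion, with NAD, in Tris-Cl pH 8.0 buffer containing BSA. End point: 1 h at 37 °C, then nicotinamide (2 mM)/trypsin (0.4 mg/mL) developer for 15–30 min at room temperature. Fluorescence read at ex 360/em 460 nm against no-enzyme control wells.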

[6] = molecular target: T1, NAD-dependent protein deacetylase sirtuin-1 (Homo sapiens); test: Activity of human truncated SIRT1-GST fusion protein at 50 uM after 1 hr by trypsin developer-based fluorescence assay; outline: as §4
[7] = molecular target: T2, NAD-dependent protein deacetylase sirtuin-7 (Homo sapiens) (UniProt Q9NRC8); test: Activity of recombinant human SIRT7 assessed as deacylation of compound at 50 uM after 1 hr by trypsin developer-based fluorescence assay
T2 sequence (whole entry): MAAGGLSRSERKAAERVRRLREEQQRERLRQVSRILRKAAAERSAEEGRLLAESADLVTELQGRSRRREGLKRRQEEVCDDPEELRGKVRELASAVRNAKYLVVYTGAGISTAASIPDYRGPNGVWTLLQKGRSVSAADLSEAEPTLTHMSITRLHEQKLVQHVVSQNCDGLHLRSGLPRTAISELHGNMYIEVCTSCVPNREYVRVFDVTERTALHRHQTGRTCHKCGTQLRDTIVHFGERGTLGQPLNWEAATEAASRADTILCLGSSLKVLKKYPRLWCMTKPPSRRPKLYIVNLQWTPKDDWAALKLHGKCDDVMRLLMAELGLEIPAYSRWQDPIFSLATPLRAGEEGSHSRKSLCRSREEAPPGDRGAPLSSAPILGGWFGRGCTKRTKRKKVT
Outline: (§5)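 Recombinant sirtuin at 1 μg per 50 μL reaction, with SIRT1-GST fusion as the SIRT1 source. Fluorogenic substrate and NAD incubated in Tris-Cl buffer pH 8.0 with BSA (1 mg/mL) for 1 h at 37 °C. Developer with nicotinamide (2 mM) and trypsin (0.4 mg/mL) added, 15–30 min at room temperature. Fluorescence read at ex 360/em 460 nm and normalized to no-enzyme wells. At least two experiments in duplicate.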

[8] = molecular target: T3, NAD-dependent protein deacetylase sirtuin-3, mitochondrial (Homo sapiens) (UniProt Q9NTG7); test: Activity of human SIRT3 assessed as deacylation of compound at 50 uM after 1 hr by trypsin developer-based fluorescence assay; outline: as §5
T3 sequence (whole entry): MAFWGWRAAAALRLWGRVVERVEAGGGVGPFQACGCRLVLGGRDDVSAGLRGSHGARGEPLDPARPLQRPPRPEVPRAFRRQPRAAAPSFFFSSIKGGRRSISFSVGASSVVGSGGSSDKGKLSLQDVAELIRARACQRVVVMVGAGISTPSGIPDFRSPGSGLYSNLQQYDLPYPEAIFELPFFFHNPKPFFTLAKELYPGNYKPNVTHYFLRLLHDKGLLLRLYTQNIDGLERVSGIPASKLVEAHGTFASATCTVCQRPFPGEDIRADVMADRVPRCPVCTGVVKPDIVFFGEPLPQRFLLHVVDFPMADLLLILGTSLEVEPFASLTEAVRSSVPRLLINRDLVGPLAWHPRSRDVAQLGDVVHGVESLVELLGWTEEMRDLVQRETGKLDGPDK

[9] = molecular target: NAD-dependent protein deacylase sirtuin-6 (Homo sapiens) (UniProt Q8N6T7); test: Activity of human SIRT6 assessed as deacylation of compound at 50 uM after 1 hr by trypsin developer-based fluorescence assay; outline: as §5
[10] = molecular target: T4, NAD-dependent protein lipoamidase sirtuin-4, mitochondrial (Homo sapiens) (UniProt Q9Y6E7); test: Activity of recombinant human SIRT4 assessed as deacylation of compound at 50 uM after 1 hr by trypsin developer-based fluorescence assay; outline: as §5
T4 sequence (whole entry): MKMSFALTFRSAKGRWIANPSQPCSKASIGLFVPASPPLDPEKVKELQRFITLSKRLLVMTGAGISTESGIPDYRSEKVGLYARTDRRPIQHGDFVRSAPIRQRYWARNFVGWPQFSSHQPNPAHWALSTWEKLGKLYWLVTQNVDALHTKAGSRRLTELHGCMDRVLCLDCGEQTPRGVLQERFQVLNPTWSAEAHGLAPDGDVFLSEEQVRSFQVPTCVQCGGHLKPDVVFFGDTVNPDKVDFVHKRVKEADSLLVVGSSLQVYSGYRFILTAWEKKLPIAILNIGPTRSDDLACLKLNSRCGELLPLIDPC

[11] = molecular target: NAD-dependent protein deacylase sirtuin-5, mitochondrial (Homo sapiens) (UniProt Q9NXA8); test: Activity of human SIRT5 assessed as deacylation of compound at 50 uM after 1 hr by trypsin developer-based fluorescence assay; outline: as §5
[12] = molecular target: T1, NAD-dependent protein deacetylase sirtuin-1 (Homo sapiens); test: Activity of human SIRT1 assessed as deacylation of compound at 50 uM after 1 hr by trypsin developer-based fluorescence assay; outline: as §5
[13] = molecular target: T5, NAD-dependent protein deacetylase sirtuin-2 (Homo sapiens) (UniProt Q8IXJ6); test: Activity of human SIRT2 assessed as deacylation of compound at 50 uM after 1 hr by trypsin developer-based fluorescence assay; outline: as §5
T5 sequence (whole entry): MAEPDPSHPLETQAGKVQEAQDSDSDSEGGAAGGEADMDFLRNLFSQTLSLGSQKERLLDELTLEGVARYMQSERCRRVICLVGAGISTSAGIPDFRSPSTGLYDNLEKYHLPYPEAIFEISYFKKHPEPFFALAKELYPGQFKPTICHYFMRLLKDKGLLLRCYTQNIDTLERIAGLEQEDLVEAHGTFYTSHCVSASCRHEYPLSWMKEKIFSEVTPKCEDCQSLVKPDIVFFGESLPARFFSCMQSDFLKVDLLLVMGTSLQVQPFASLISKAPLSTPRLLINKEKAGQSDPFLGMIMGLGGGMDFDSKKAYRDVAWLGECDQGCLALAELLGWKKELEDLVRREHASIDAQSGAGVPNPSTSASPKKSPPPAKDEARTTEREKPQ

[14] = molecular target: T3, NAD-dependent protein deacetylase sirtuin-3, mitochondrial (Homo sapiens); test: Activity of human SIRT3 assessed as decrotonylation of compound at 50 uM after 1 hr by trypsin developer-based fluorescence assay; outline: as §5
[15] = molecular target: T1, NAD-dependent protein deacetylase sirtuin-1 (Homo sapiens); test: Activity of human SIRT1 assessed as decrotonylation of compound at 50 uM after 1 hr by trypsin developer-based fluorescence assay; outline: as §5
[16] = molecular target: T5, NAD-dependent protein deacetylase sirtuin-2 (Homo sapiens); test: Activity of human SIRT2 assessed as decrotonylation of compound at 50 uM after 1 hr by trypsin developer-based fluorescence assay; outline: as §5
[17] = molecular target: NAD-dependent protein deacylase sirtuin-5, mitochondrial (Homo sapiens) (UniProt Q9NXA8); test: Activity of human SIRT5 assessed as decrotonylation of compound at 50 uM after 1 hr by trypsin developer-based fluorescence assay; outline: as §5
[18] = molecular target: NAD-dependent protein deacylase sirtuin-6 (Homo sapiens) (UniProt Q8N6T7); test: Activity of human SIRT6 assessed as decrotonylation of compound at 50 uM after 1 hr by trypsin developer-based fluorescence assay; outline: as §5

NAD-dependent protein deacylase sirtuin-5, mitochondrial (Homo sapiens), Q9NXA8, sequence (Q9NXA8 whole entry): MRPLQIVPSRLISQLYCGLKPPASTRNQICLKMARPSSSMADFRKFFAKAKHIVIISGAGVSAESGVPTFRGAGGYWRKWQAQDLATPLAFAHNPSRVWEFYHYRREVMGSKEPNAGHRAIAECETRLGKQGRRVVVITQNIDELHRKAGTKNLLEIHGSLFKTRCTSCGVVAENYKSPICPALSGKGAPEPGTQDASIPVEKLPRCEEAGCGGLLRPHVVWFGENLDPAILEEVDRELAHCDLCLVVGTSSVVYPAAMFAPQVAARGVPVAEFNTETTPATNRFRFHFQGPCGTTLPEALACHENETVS
NAD-dependent protein deacylase sirtuin-5, mitochondrial (Homo sapiens), sequence (Q9NXA8 37-310 limits assumed): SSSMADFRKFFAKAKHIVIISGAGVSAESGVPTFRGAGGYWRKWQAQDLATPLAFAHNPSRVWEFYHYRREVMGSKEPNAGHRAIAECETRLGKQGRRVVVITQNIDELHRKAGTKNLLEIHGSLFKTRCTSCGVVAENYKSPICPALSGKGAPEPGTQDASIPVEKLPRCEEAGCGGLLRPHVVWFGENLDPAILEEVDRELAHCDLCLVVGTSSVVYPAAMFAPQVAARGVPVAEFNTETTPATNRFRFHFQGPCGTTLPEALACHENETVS
NAD-dependent protein deacylase sirtuin-6 (Homo sapiens), sequence (Q8N6T7 whole entry): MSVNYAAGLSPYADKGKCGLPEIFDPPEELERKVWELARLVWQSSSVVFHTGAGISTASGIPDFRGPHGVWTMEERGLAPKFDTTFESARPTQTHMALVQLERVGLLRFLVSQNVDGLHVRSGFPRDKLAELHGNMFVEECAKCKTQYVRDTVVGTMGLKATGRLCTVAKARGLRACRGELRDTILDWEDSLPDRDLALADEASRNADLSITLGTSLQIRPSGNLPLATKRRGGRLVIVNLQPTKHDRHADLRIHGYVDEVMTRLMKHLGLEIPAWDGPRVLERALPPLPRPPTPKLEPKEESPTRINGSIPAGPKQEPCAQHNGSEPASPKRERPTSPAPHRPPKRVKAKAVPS

Q: “NAD-dependent protein deacylase sirtuin-5, mitochondrial (Homo sapiens), Q9NXA8” was tested. Which Km [1] did it give?
A: 33 µM

Q: What about the Vmax [1] of the same compound?
A: 1.9 nM/s

Q: And the kcat [1]?
A: 3 ×10⁻² /s

Q: What about the Km [2] of the same compound?
A: 84 µM

Q: And the Vmax [2]?
A: 5.6 ×10⁻⁴ µM/s

Q: What about the kcat [2] of the same compound?
A: 9 ×10⁻³ /s

Q: What about the kcat/Km [3] of the same compound?
A: 9.2 ×10² /s/M

Q: What about the kcat/Km [4] of the same compound?
A: 1.1 ×10² /s/M

Q: With CC(=O)NCCCC[C@H](NC(=O)[C@H](CCCNC(=N)N)NC(=O)[C@H](C)NC(=O)[C@@H](NC(C)=O)[C@H](C)O)C(=O)Nc1ccc2c(C)cc(=O)oc2c1 as the compound, how does the Activity [5] read?
A: Active

Q: And the Activity [6]?
A: Active

Q: What about the Activity [7] of the same compound?
A: inactive

Q: And the Activity [8]?
A: Active

Q: What about the Activity [9] of the same compound?
A: inactive

Q: What about the Activity [10] of the same compound?
A: inactive

Q: And the Activity [11]?
A: inactive

Q: What about the Activity [12] of the same compound?
A: Active

Q: And the Activity [13]?
A: Active

Q: Which Activity [5] does the source give for CC(=O)NCCCC[C@H](NC(=O)[C@H](CCCCN)NC(=O)[C@@H]1CCCN1C(=O)[C@H](CCC(N)=O)NC(C)=O)C(=O)Nc1ccc2c(C)cc(=O)oc2c1 (Ac-QPKK(Ac)-{AMC}) here?
A: inactive

Q: And the Activity [6]?
A: inactive

Q: And the Activity [7]?
A: inactive

Q: What about the Activity [8] of the same compound?
A: Active

Q: What about the Activity [9] of the same compound?
A: inactive

Q: And the Activity [10]?
A: inactive

Q: What about the Activity [11] of the same compound?
A: inactive

Q: What about the Activity [12] of the same compound?
A: Active

Q: And the Activity [13]?
A: Active

Q: With CC(=O)N[C@@H](CC(C)C)C(=O)NCC(=O)N[C@@H](CCCCNC(=O)C(F)(F)F)C(=O)Nc1ccc2c(C)cc(=O)oc2c1 (Ac-Leu-Gly-Lys(Tfa)-{AMC}) as the compound, how does the Activity [14] read?
A: inactive

Q: What about the Activity [15] of the same compound?
A: Active

Q: And the Activity [16]?
A: inactive

Q: And the Activity [17]?
A: inactive

Q: And the Activity [18]?
A: inactive

Q: Which Activity [5] does the source give for CC(=O)NCCCC[C@H](NC(=O)[C@H](CCCCN)NC(=O)[C@H](Cc1cnc[nH]1)NC(=O)[C@H](CCCNC(=N)N)NC(C)=O)C(=O)Nc1ccc2c(C)cc(=O)oc2c1 (Ac-RHKK(Ac)-{AMC}) here?
A: inactive

Q: What about the Activity [6] of the same compound?
A: inactive

Q: What about the Activity [7] of the same compound?
A: inactive

Q: What about the Activity [8] of the same compound?
A: Active

Q: And the Activity [9]?
A: inactive

Q: What about the Activity [10] of the same compound?
A: inactive

Q: And the Activity [11]?
A: inactive

Q: And the Activity [12]?
A: Active

Q: And the Activity [13]?
A: Active
